Source: PubChem BioAssay
Activity calls are given as the source filed them.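 The calls were made as follows, unless noted: active = inhibition at or above 50% at 10 µM; inactive = inhibition below 50%.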

What was measured:
[1] = inhibitors of TNFa-induced NFkB p65 translocation, primary screen, imaging, HUVEC, MLSMR starter and 10KST1 sets (AID 438;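 active = inhibition above 20% together with a positive visual image hit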;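 also: compound added about 3h40 before a 20 min TNFalpha stimulation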;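 as to inhibition: signal is the nuclear over cytoplasmic p65 intensity ratio per well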); conditions: HUVEC TNFa-induced p65 nuclear translocation; cell count: measured here: nuclei count (cytotoxicity indicator), at 2.08 µM; inhibition: at 2 µM, stronger effect = higher value, 0% TNFa-plus-vehicle, 100% no-TNFa wells
[2] = reduction of polyQ htt aggregates in cells – imaging, exon1htt(103Q)mCFP cells, high-content imaging, primary screen (AID 483;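 active = visual image review flags a hit and inhibition of aggregation exceeds 20%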;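 also: compound exposure lasted 3 days before fixation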;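 as to nuclei count: percent of the per-plate median nuclei count of sample wells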); conditions: exon1htt(103Q)mCFP cell line, aggregate imaging, at 2 µM; inhibition of aggregation: stronger effect = higher value; nuclei count: measured here: cell count, toxicity
[3] = endothelial E-selectin expression blockers – imaging, HUVEC, immunofluorescence, MLSMR starter and 10KST1 sets, primary screen (AID 487;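 active = visually confirmed hit in the image check and inhibition above 20%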;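 as to inhibition: signal is fraction of cell area covered by stained E-selectin grains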;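 as to nuclei count: 100% = median nuclei count of all wells on the same plate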); conditions: HUVEC TNFalpha-induced E-selectin immunofluorescence imaging, at 2 µM; inhibition: stronger effect = higher value; nuclei count: measured here: cell number, toxicity
[4] = molecular target: Voltage-gated potassium channel subunit beta-2 (Rattus norvegicus) (UniProt P62483); assay: inhibitors of rat Kvbeta2 reductase activity – biochemical, NADPH fluorescence, primary screen (AID 622;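 active = fluorescence slope higher than the sample average by over 3 SD, cut at about -0.22 in these data, passing the limit was not always enough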;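 also: slope of raw intensity against log time taken from 70 to 1610 s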); conditions: recombinant KvBeta, 4-cyanobenzaldehyde reduction, at 10 µM, stronger effect = higher value
[5] = molecular target: Voltage-gated potassium channel subunit beta-2 (Rattus norvegicus) (UniProt P62483); assay: enhancers of rat Kvbeta2 NADPH turnover – biochemical, NADPH fluorescence, primary screen (AID 623;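 active = NADPH fluorescence slope more negative than the mean of all samples by about 3 SD, 99.7% confidence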;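 also: fluorescence intensity change per second fitted from 20 to 320 s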); conditions: Recombinant KvBeta, NADPH fluorescence decrease slope, 10 min; at 10 µM; stronger effect = lower value
[6] = molecular target: Alpha-2C adrenergic receptor (Homo sapiens) (UniProt P18825); assay: compounds altering alpha2C-coupled GIRK flux – cell-based, HEK293 alpha2C/GIRK1/2, thallium flux, primary screen (AID 624;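 active = fluorescence slope after compound addition differing from the mean of all screened samples at 99.7% confidence, in either direction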;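 also: slope of fluorescence ratio to pre-addition baseline per second over 15 to 24 s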); conditions: thallium flux BTC fluorescence, at 10 µM, actives lie on both sides
[7] = inhibitors of larval lipid processing in zebrafish, primary screen, whole organism, PED6 fluorescence, gall bladder and intestine (AID 686;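 active = a full or partial loss of lipid-probe fluorescence in the fish gall bladder, intestine or both, judged by eye; inactive = no fluorescence loss, or compound toxic to the fish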;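 also: larvae 5 to 7 days old with five fish per well; signal comes from phospholipase A2 cleavage of quenched PED6 carried via bile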); conditions: Zebrafish larvae PED6 lipid processing, fluorescence scoring; screened at 20 µM (by protocol)
Summary of the method: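 Incubation: overnight exposure of larvae to compound plus PED6 / Test system: live zebrafish larvae aged 5-7 days, whole organism / Amount: 5 larvae per well / Read-out basis: visual per-well fluorescence inhibition score / Signal: visual fluorescence microscopy scoring of gall bladder, gut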

[8] = blockers of RIG-like receptor reporter activation – cell-based, Sendai virus stimulus, luciferase, 10K MLSCN set, TLR/RLR signaling modifier project, primary screen (AID 602276); conditions: HEK293 RL24 IRF3 luciferase reporter, at 10 µM, stronger effect = higher value;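 also: firefly luciferase from ISG56 promoter only with Renilla not read in this screen; 0% = Sendai virus plus DMSO and 100% = medium plus DMSO without virus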
[9] = TLR3 IRF3 reporter activation blockers – cell-based, poly I:C stimulus, luciferase, 10K MLSCN set, primary screen (AID 602277;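 active = inhibition of the reporter signal at or above 50%; inactive = inhibition below 50%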); conditions: HEK293-TLR3 RL24 IRF3 luciferase reporter, at 10 µM, stronger effect = higher value

Sequence of Voltage-gated potassium channel subunit beta-2 (Rattus norvegicus) (P62483 whole entry, looked up): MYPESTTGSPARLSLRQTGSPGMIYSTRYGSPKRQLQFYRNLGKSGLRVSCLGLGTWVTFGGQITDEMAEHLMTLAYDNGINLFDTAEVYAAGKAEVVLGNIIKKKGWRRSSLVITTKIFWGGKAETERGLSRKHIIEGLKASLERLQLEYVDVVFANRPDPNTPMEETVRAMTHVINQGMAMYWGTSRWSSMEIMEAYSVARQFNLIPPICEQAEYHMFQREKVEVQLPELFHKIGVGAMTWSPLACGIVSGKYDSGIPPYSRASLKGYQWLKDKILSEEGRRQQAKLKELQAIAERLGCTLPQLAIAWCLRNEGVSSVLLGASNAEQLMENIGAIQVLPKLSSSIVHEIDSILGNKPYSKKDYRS
Sequence of Alpha-2C adrenergic receptor (Homo sapiens) (P18825 whole entry, looked up): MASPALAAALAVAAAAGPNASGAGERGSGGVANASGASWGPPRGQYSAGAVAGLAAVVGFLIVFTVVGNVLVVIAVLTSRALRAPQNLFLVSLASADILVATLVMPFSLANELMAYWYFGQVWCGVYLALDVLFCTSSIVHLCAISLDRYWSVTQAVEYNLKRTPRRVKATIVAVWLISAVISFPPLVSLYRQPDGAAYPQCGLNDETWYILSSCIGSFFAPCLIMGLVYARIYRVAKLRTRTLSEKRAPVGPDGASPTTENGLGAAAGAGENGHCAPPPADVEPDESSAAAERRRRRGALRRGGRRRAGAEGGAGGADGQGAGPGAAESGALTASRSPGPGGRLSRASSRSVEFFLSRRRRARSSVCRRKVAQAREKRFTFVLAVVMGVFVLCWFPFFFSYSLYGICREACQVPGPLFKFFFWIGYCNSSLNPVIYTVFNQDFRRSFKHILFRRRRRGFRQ

Compound	cell count [1]	inhibition [1]	inhibition of aggregation [2]	nuclei count [2] [%]	inhibition [3]	nuclei count [3] [%]	fluorescence slope [4]	NADPH fluorescence slope [5]	slope [6]	outcome [7]	inhibition [8]	inhibition [9]
O=C(CSc1nnc(-c2ccccn2)n1Cc1ccccc1)N1CCCC1	340	8.1% (inactive)	7.9% (inactive)	112	19.6% (inactive)	97.4	-0.365 (inactive)	-6.5e-05 (inactive)	0.00635 (inactive)	inactive	3.06% (inactive)	2.57% (inactive)
Cc1nc(C)n(C(C)CC(=O)O)n1 (centres undefined)	635	0.7% (inactive)	53.1% (active)	90.8	-147% (inactive)	115	-0.386 (inactive)	-4.4e-05 (inactive)	0.00496 (inactive)	inactive	5.03% (inactive)	7.13% (inactive)
CC(C)(C)C(=O)OCC1OC(n2cnc(C(N)=O)n2)C(O)C1O (centres undefined)	468	-8.7% (inactive)	7.9% (inactive)	88.9	49.3% (inactive)	88	-0.382 (inactive)	8.9e-07 (inactive)	0.00529 (inactive)	inactive	5.04% (inactive)	4.14% (inactive)
O=C(CN1CCC(n2nnc3ccccc32)CC1)Nc1ccc2c(c1)CCC2	643	-9.3% (inactive)	4.8% (inactive)	96.4	-27% (inactive)	107	-0.42 (inactive)	-4.8e-05 (inactive)	0.00413 (inactive)	inactive	16% (inactive)	19% (inactive)
CC1(C)CC(=O)C(C=NC(CCC(N)=O)C(=O)O)=C(O)C1 (centres undefined)	520	-22.3% (inactive)	-15.6% (inactive)	113	54.4% (active)	93.1	-0.382 (inactive)	-1e-05 (inactive)	0.00504 (inactive)	inactive	13.3% (inactive)	13.8% (inactive)
COc1ccc(CC(=O)Nc2cc(Cl)ccc2O)cc1	605	-9.3% (inactive)	12% (inactive)	99.8	-72% (inactive)	108	-0.409 (inactive)	-1.5e-05 (inactive)	0.00576 (inactive)	inactive	-8.56% (inactive)	-1.02% (inactive)
COC(=O)c1ccc(NC(=O)C2C3CCC(C3)C2C(=O)O)cc1 (centres undefined)	416	2.5% (inactive)	0% (inactive)	89.6	52.5% (inactive)	103	-0.39 (inactive)	-1.7e-05 (inactive)	0.00477 (inactive)	inactive	-12.2% (inactive)	-15.9% (inactive)
COc1cc(C(=O)Nc2cc(-c3ccccc3)[nH]n2)cc(OC)c1OC	456	-6.3% (inactive)	15.9% (inactive)	94.3	-41% (inactive)	114	-0.385 (inactive)	-4.1e-05 (inactive)	0.00552 (inactive)	inactive	22.1% (inactive)	33.8% (inactive)
O=C(CCCn1c(=O)[nH]c2ccsc2c1=O)N1CCN(c2ccccn2)CC1	665	-5.2% (inactive)	-1% (inactive)	97.2	-13.1% (inactive)	106	-0.386 (inactive)	-4.1e-05 (inactive)	0.00451 (inactive)	inactive	8.33% (inactive)	13.1% (inactive)
Cc1cc(C)n2nc(SCC(=O)N(C)Cc3ccccc3)nc2n1	407	7.4% (inactive)	-27.8% (inactive)	116	-18.9% (inactive)	115	-0.435 (inactive)	-6.2e-06 (inactive)	0.00539 (inactive)	inactive	-13.5% (inactive)	-9.42% (inactive)
COc1ccc(S(=O)(=O)Nc2ccccc2SC)cc1C	664	-7.1% (inactive)	12.2% (inactive)	102	-125% (inactive)	105	-0.346 (inactive)	1.3e-05 (inactive)	0.00618 (inactive)	inactive	12.4% (inactive)	22.4% (inactive)
COc1ccc(-c2nsc(SCC(=O)Nc3cc(C)on3)n2)cc1	245	-7% (inactive)	14.4% (inactive)	84.3	50.5% (inactive)	64.4	-0.396 (inactive)	-2.2e-07 (inactive)	0.0058 (inactive)	inactive	21.4% (inactive)	17.9% (inactive)
